SENP6 inh: SENP6 protease inhibitors, primary screen, biochemical, luminescence, uHTS; 330,000 tested, 1.8% active; inhibition, % at 10 µM; Recombinant SENP6 catalytic domain, aminoluciferin luminescence; Sentrin-specific protease 6 (Homo sapiens), Q9GZR1; AID 2599, 2010;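 active means inhibition above about 50% at the single tested dose, limit read from the data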;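 further: plate controls were DMSO wells with enzyme for no effect and DMSO wells lacking enzyme for full effect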
SENP1 FRET inh: human SENP1 catalytic domain inhibitors, primary screen, biochemical, FRET, uHTS; 360,000 tested, 0.21% active; inhibition, % at 10 µM; recombinant SENP1 catalytic domain, CyPet-SUMO1-YPet FRET cleavage;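 active means inhibition at least 30% at 10 µM, raw YFP signal under a set limit, fluorescence ratio 0.5 to 1.5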;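 further: 0% = enzyme with DMSO and 100% = no enzyme wells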
Target sequence (Q9P0U3 419-644 limits assumed): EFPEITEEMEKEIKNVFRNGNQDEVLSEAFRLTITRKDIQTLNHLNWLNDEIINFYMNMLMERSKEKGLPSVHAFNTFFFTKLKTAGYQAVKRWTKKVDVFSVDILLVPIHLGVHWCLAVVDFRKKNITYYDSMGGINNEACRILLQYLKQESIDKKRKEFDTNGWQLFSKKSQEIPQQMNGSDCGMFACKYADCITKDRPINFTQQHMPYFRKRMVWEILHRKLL
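Material – human SENP1 catalytic domain · Input – SENP1 enzyme, 20 pM final · Compound dosing – single concentration of 10 µM compound, 0.5% DMSO final · Timing – enzyme reaction for 50 min at room temperature, dark · Measured by – FRET fluorescence in CFP and YFP emission channels · Control set – no-enzyme wells low, DMSO-plus-enzyme wells high control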
SENP7 block: SENP7 protease inhibitors, primary screen, biochemical, luminescence, uHTS. inhibition, % at 5 µM. 330,000 tested, 1.5% active. AID 434973, 2010. Sentrin-specific protease 7 (Homo sapiens), Q9BQF6. recombinant SENP7, Z-RLRGG-aminoluciferin luminescence, 40 min;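 active means inhibition above about 50% at the single test dose, limit read from the data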;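 further: plate controls were DMSO with enzyme for no effect and no enzyme buffer wells for full effect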
SENP8 block-1: human SENP8 protease inhibitors, primary screen, biochemical, fluorescence, Nedd8 protein substrate, uHTS; Sentrin-specific protease 8 (Homo sapiens), Q96LD8; recombinant SENP8; inhibition, % at 20 µM; 360,000 tested, 0.64% active; AID 602440, 2012; in the data active means inhibition mostly above about 40%, no sharp cut-off; inactive means mostly below about 27%
Target sequence (Q96LD8 whole entry, looked up): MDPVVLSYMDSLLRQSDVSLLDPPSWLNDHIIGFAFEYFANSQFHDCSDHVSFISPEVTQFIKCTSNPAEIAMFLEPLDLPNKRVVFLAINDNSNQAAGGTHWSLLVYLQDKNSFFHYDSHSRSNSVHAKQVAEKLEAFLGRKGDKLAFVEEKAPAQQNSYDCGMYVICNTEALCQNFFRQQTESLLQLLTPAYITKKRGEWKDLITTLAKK
SENP8 block-2: SENP8 protease inhibitors, primary screen, biochemical, luminescence; Sentrin-specific protease 8 (Homo sapiens), Q96LD8; purified SENP8, Z-RLRGG-aminoluciferin cleavage; inhibition, % at 10 µM; 330,000 tested, 1.2% active; AID 2540, 2010; in the data active means inhibition above about 50%
Starred values were filed as active, the others as inactive; i = inactive; nt = no result given. Only some compounds are listed: those with a hit (about 2.5% of all), similar ones and a draw of the others.

SMILES	SENP6 inh	SENP1 FRET inh	SENP7 block	SENP8 block-1	SENP8 block-2
CCO[C@@H]1OC(C(=O)NCc2nc3ccccc3[nH]2)=C[C@H](c2ccc(C(F)(F)F)cc2)[C@H]1CCCO	3.2	2.1	4.6	12.9	-6.3
CCOc1ccc(C(=O)Nc2cccc(-c3ccc(N4CCOCC4)nn3)c2)cc1OCC	3.9	-0.6	2.7	-22.4	-0.5
CN1CCN(Cn2cc(/C=C/C(=O)c3ccccc3)c3ccccc32)CC1	58.6*	-22.3	23.0	-287.5	9.8
O=C(CCNS(=O)(=O)c1ccccc1)NNC(=O)c1cccc(Cl)c1	-0.1	0.4	-9.0	7.2	-12.5
O=C1c2cccnc2-c2ncccc21	8.7	-2.4	1.7	39.6	-7.1
c1ccc(-c2ccc(-c3ccccn3)nn2)nc1	83.3*	nt	89.1*	nt	70.5*
COc1ccc(Cl)cc1/C=C/c1ccc2cccc(O)c2n1	-4.5	2.0	-6.3	-68.1	-9.2
COc1ccc(C)c2sc(=NC(=O)C(C)C)n(C)c12	-5.8	-1.8	5.0	-45.9	-6.0
CC(C)CN(C(=O)c1nn(C)c(=O)c2ccccc12)c1nc2ccccc2s1	-4.8	2.5	-2.6	27.4	-5.0
O=C(O)CCc1ccc(-c2cccs2)o1	-14.1	-3.8	-0.9	-59.8	3.0
CCC(CCC(=O)NNC(=O)Cc1ccc([N+](=O)[O-])cc1)C(=O)O (centres undefined)	6.0	3.8	1.0	17.9	6.5
COc1cccc2c1C(=O)c1c(O)c3c(c(O)c1C2=O)C[C@@](O)(C(=O)CO)C[C@@H]3O[C@H]1C[C@H](N)[C@H](O)[C@H](C)O1	7.0	96.6*	13.3	26.3	9.4
CS(=O)(=O)O/N=C1\CCCCC1c1ccc([N+](=O)[O-])cc1[N+](=O)[O-] (centres undefined)	-17.8	0.4	5.4	18.8	6.9
CCCCC(CC)CNC(=O)C1CC=CCC1C(=O)O (centres undefined)	12.0	1.3	6.7	11.7	-6.5
COc1ccc2noc3c2c1C(=O)c1ccccc1-3	86.9*	-37.5	57.0*	104.8*	80.1*
Oc1ccc(N=Nc2cccc(C(F)(F)F)c2)cc1C=Nc1ccc(N2CCOCC2)cc1	65.9*	9.0	11.3	35.6*	43.0
COc1cccc(NC(=S)/C(=C(\[O-])c2ccc(C)c([N+](=O)[O-])c2)[n+]2ccccc2)c1	47.4	-38.0	2.6	39.4*	8.7
O=C(CCc1nc2ccccc2c(=O)[nH]1)OCc1ccc(Cl)cc1Cl	4.7	1.7	-0.7	14.4	1.4
c1ccc(-c2cc3cc4c(cc3cn2)OCO4)cc1	86.4*	-3.0	89.9*	-24.3	80.1*
Cn1cccc1C(=O)C(=O)Nc1cccc(Cl)c1Cl	11.8	3.1	89.1*	19.6	4.5
COc1ccc(CCC(=O)N2c3ccccc3N=C(c3ccc(C(F)(F)F)cc3)C2C(=O)NC(C)C)cc1 (centres undefined)	nt	1.5	nt	-111.7	nt
CCOC(=O)C1(C)C(C(=O)OC)=C(c2ccc(OC)cc2)c2ccccc2N1C(=O)OC (centres undefined)	nt	-0.7	2.0	-7.1	nt
O=C(Nc1ccc(NC(=O)c2cccs2)cc1)c1ccc2c(c1)OCCO2	-18.4	1.3	-1.9	13.8	1.7
O=[N+]([O-])c1ccc(O)c(/C=N/Nc2ccc(Cl)nn2)c1	54.4*	5.4	-7.4	20.1	27.3
Nc1nnc(SCC(=O)Nc2cccc3ccccc23)s1	-11.9	-1.2	2.7	-0.9	-6.6
SMILES	SENP6 inh	SENP1 FRET inh	SENP7 block	SENP8 block-1	SENP8 block-2
Cc1ccc(NS(=O)(=O)c2cc([N+](=O)[O-])ccc2NNC(=S)Nc2cccc(Cl)c2)c(C)c1	nt	54.4*	nt	35.4	nt
C/C(=C\c1ccccc1)C(=O)Nc1ccc(S(=O)(=O)Nc2ncccn2)cc1	-14.1	0.2	-1.1	9.8	-0.3
O=C(Nc1ccc2c(c1)OCO2)c1ccc2c(c1)OCO2	86.1*	-3.1	84.5*	9.4	67.1*
OC(COc1ccc(Br)cc1)CN1CCC(Cc2ccccc2)CC1 (centres undefined)	17.3	-0.4	-3.7	15.7	3.3
CCN(CC)C(=O)COc1ccc2c3c(c(=O)oc2c1C)CCCC3	-27.7	-13.8	-5.2	-398.9	0.0
Oc1ccc(/C=N/N2CCCCC2)cc1O	-1.6	1.0	-3.4	45.2*	-11.4

Assay outcomes from PubChem.
